Screens from PubChem BioAssay.
Shown is part of a subset that was picked to be rich in hits.
PTEN del growth: PTEN-deleted cell growth suppression. HCT116 PTEN-null viability, CellTiter-Glo, 60 h; stronger effect = lower value. viability, % at 10 µM. 1.2% of 140,000 active;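 active = viability at or below a set limit, 4 SD under the median of all tested compounds, cut at about 3.7% in these data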;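 also: PTEN knockout HCT116 line with beta catenin targeted HCT116 as companion control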
HUVEC prolif 384: human endothelial cell proliferation inhibition; viability, % at 10 µM (by protocol); HUVEC proliferation, CellTiter-Glo luminescence, 72 h; stronger effect = lower value; 1.1% of 86,000 active;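 active = viability at or below 30%; inactive = viability above 30%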;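 also: 100% = median luminescence of DMSO-only cell control wells on each plate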
HCT116 bCat-KO: beta-catenin-lacking colon tumor cell growth suppression; HCT116 beta-catenin knockout viability, CellTiter-Glo, 60 h; stronger effect = lower value; viability, % at 10 µM; 1.5% of 140,000 active;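 active = viability at or under a set limit, the compound median less 4 SD, cut at about 6% in these data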;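 also: 0% = Hyamine 1622 control at 20 µM and 100% = untreated cell control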
H69AR growth 86K: growth inhibitors of human H69AR lung tumor cells; H69AR lung tumor viability, ATP luminescence, 72 h; stronger effect = lower value; viability, % at 10 µM; 6% of 85,000 active; AID 598;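 active = viability at or below 40%; inactive = viability above 40%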;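 also: multidrug resistant small cell line overexpressing MRP-1 efflux transporter; 100% = mean luminescence of untreated control wells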
Lung fibro prol: blocks proliferation of human lung fibroblasts | 1.1% of 85,000 active | viability, % at 10 µM | AID 719 | LL 47 human lung fibroblast viability, ATP luminescence; stronger effect = lower value;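 active = viability at or below 50% in the single dose screen; inactive = viability above 50%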;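 also: compound exposure lasted 72 h before the ATP readout; 100% = median luminescence of untreated cell-only wells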
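Test system: LL 47 human lung fibroblasts; Quantity: 1,150 cells/well; Buffer or medium: IMEM plus 15% FBS; Dosing: tenfold compound dosing solution, DMSO at 0.1%; Timing: overnight cell rest, 72 h compound treatment at 37 °C; Detection: ATP-based CellTiter-Glo luminescent readout; Read-out basis: viability percentage against median untreated-cell control; Controls: cell-only wells, no compound.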
* = called active by the depositor; x = no result given.

SMILES | PTEN del growth | HUVEC prolif 384 | HCT116 bCat-KO | H69AR growth 86K | Lung fibro prol
CCC(C)NC(=O)c1c(N)n(Cc2ccc3c(c2)OCO3)c2nc3ccccc3nc12 (centres undefined) | 1.4* | x | 1.4* | x | x
Cc1cccc(N/N=C(\C(N)=O)C2=NC(C)(C)Cc3ccccc32)c1 | 59 | x | 64 | x | x
Cc1cccn2c(=O)c3cc(C(=O)N4CCC5(CC4)OCCO5)n(C)c3nc12 | 13 | 56 | 14 | 20* | 57
C=CCn1c(O)c(C=Nc2ccc(N(CC)CC)cc2)c(=O)[nH]c1=O | 92 | 102 | 97 | 85 | 91
Cc1ccc(N=Nc2c(O)[nH]c(=O)[nH]c2=O)c([N+](=O)[O-])c1 | 84 | x | 91 | x | x
O=c1[nH]c(=O)n(CCC2=CCCCC2)c(O)c1C=NC1CCN(Cc2ccccc2)CC1 | 29 | 96 | 39 | 32* | 96
Clc1ccc2c(c1)C(c1ccccc1Cl)=NCc1nnc(N3CCN(CCOc4ccccc4)CC3)n1-2 | 48 | x | 61 | x | x
